Compounds with a hit are over-represented: about 1.7% of the library has one in this group of screens.
SR-BI DiI-HDL act: activators of SR-BI mediated HDL lipid uptake; CHO ldlA[mSR-BI] cells, DiI-HDL uptake fluorescence, 3 h; 100 = double the neutral-control signal; AID 504775; actives 0.096% (n = 320,000); activation, % at 12.5 µM;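 active means mean replicate activation of at least 60% and every replicate at or above 60%; inconclusive means mean or all-replicate condition met, but not both; inactive means mean below 60% and not all replicates reaching 60%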
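Test system: SR-BI-overexpressing, LDLR-lacking CHO cells; Medium: Ham's F12 with 0.5% BSA, HEPES 25 mM, pH 7.4; Schedule: 3 h, 37 °C; Technique: bottom-read fluorescence, 550/595 nm.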
Vif inh: inhibitors of HIV Vif | HEK293T cells, Vif self-association by quenched fluorescence, imaging, 24 h | inhibition, % at 7.49 µM | actives 0.35% (n = 340,000) | AID 602346; in the data active means inhibition above about 50%, passing the limit was not always enough; inconclusive means no clear call, values can overlap the other calls; inactive means below about 31%
NTR1 ag: agonists of human neurotensin receptor NTR1; activation, % at 20 µM; AID 493036; P30989; NTR1-U2OS beta-arrestin-GFP spot imaging, agonist mode; actives 0.17% (n = 330,000);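 active means activation at or above 40% of the spot to cytoplasm intensity ratio, with at least 20 cells analyzed; inconclusive means wells under 20 cells, flagged as cytotoxic or low count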
SR-BI DiI inh: inhibitors of mouse SR-BI mediated HDL lipid uptake | inhibition, % at 12.5 µM | actives 0.96% (n = 320,000) | Q61009 | ldlA[mSR-BI] CHO cells, DiI-HDL uptake fluorescence, 3 h;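 active means mean replicate inhibition of at least 70% and a set share of replicates each scoring 70 or more; inconclusive means meets just one of the two criteria; inactive means fails both criteria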
Target sequence (Q61009 whole entry, looked up): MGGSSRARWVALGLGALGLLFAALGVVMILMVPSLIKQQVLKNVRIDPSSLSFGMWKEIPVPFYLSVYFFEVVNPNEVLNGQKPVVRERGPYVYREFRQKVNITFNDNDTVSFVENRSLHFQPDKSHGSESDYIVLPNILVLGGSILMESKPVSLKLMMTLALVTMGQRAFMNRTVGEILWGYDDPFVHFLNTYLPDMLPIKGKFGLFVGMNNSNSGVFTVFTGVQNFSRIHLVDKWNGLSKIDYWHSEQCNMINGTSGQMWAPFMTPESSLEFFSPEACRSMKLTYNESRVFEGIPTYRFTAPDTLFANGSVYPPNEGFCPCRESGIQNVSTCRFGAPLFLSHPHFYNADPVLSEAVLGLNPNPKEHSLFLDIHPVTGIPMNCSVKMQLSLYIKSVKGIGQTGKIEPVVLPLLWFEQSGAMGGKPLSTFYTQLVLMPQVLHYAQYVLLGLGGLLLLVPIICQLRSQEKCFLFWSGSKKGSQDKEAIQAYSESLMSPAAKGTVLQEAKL
CaV13 FRET inh: Primary screen for inhibitors of IQ motif and Ca2+-dependent inactivation inhibitor domain binding in CACNA1D, Förster resonance energy transfer in living cells, …. HEK cells, CFP/YFP FRET ICDI-IQ, plate reader, 10 min; percent FRET-ratio fall versus neutral wells. inhibition, % at 12.3 µM. actives 0.098% (n = 340,000);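 active means mean replicate inhibition of at least 30% and at least 1% of replicates passing that level; inconclusive means only one of the two criteria is met; inactive means neither criterion is met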
V-ATPase pHluor: regulators of yeast V-ATPase proton transport; S. cerevisiae, pHLuorin cytosolic pH fluorescence; response, % at 10 µM; actives 0.37% (n = 350,000); AID 504577; in the data active means response mostly above about 7.3%, no sharp cut-off; inactive means mostly below about 5.4%; further: actives read high
NTR1 ag conf: confirmation of agonists of human NTR1 | shares compounds with NTR1 ag | NTR1-U2OS beta-arrestin-GFP translocation imaging | activation, % at 20 µM | actives 38% (n = 480) | AID 504550;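 active means mean activation at 20 µM of at least 40%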
Of the large screens only hits and unclear results are named; the others gave an inactive call (follow-up assays come after a bar, where shown).

Cc1ccc(NC2Sc3ccccc3NC2=O)cc1Cl (stereo not given)	NTR1 ag 50.8 (no result: SR-BI DiI-HDL act, SR-BI DiI inh) | NTR1 ag conf inactive
O=C(COc1ccc2ccc(=O)oc2c1)N1CCN(C(=O)C2COc3ccccc3O2)CC1 (stereo not given)	none
COc1cc(CC(NC(C)=O)C(=O)NC2CCN(C(=O)Nc3ccccc3C)CC2)cc(OC)c1 (stereo not given)	NTR1 ag 42.5 | NTR1 ag conf inactive
CCOC(=O)/C=c1\s/c(=C\c2ccc3cc(OC)ccc3c2)c(=O)n1CC(=O)NCC1CCCO1 (stereo not given)	NTR1 ag 52.1 (no result: CaV13 FRET inh) | NTR1 ag conf 45.2
COc1ccc(C(=O)c2[nH]c(N)c(C(=O)c3c[nH]c4ccccc34)c2-c2ccc(OC)cc2)cc1	none (no result: SR-BI DiI-HDL act, Vif inh, NTR1 ag, SR-BI DiI inh, V-ATPase pHluor)
O=C(NNC(=O)c1ccccc1OCc1ccccc1)c1ccccc1F	none
COc1ccc(NC(=O)C(C)Sc2nnc(C3CC3)n2C2CC2)cc1 (stereo not given)	none
Cc1ccc(C(=O)/C=C/C(=O)c2ccc(C)cc2)cc1	NTR1 ag 41.6 (no result: CaV13 FRET inh) | NTR1 ag conf 73.1
O=C1CC(c2ccccc2)Cc2nc3nc(C(F)(F)F)nn3cc21 (stereo not given)	NTR1 ag 49.2 (no result: Vif inh) | NTR1 ag conf inactive
NC(=S)NN=C1c2cc(S(=O)(=O)N3CCOCC3)ccc2-c2ccc(S(=O)(=O)N3CCOCC3)cc21	none
Cc1cc(NC(=O)C(C)SCC(=O)Nc2ccccc2N2CCCC2)no1 (stereo not given)	none
COc1ccc(-c2cc(-c3cc(C)ccc3O)[nH]n2)cc1	NTR1 ag 43.5 | NTR1 ag conf inactive
COc1ccc(-n2nc(C(=O)c3cccs3)cc(-c3nc4ccccc4[nH]3)c2=N)cc1	NTR1 ag 76.5 | NTR1 ag conf inactive
C[C@@H]1CN([C@H](C)CO)C(=O)CCCn2nncc2CO[C@H]1CN(C)Cc1cccc2c1OCCCO2	none (no result: SR-BI DiI-HDL act, NTR1 ag, SR-BI DiI inh)
Cn1cnnc1SCC(=O)Nc1ncc([N+](=O)[O-])s1	none
COc1ccccc1Nc1cc(C(=O)NC2CCCC2)c2ccccc2n1	none
CCN1CCN(CCNC(=O)c2ccc(/C=C3/Sc4ccccc4N(Cc4cccc(Cl)c4)C3=O)cc2)CC1	NTR1 ag 57.7 (no result: SR-BI DiI-HDL act, SR-BI DiI inh) | NTR1 ag conf inactive
CC(C)(C)OC[C@H](NC(=O)c1[nH]cnc1C(=O)Nc1ccccc1F)C(=O)OC(C)(C)C	none (no result: SR-BI DiI-HDL act, NTR1 ag, SR-BI DiI inh)
Cc1cccc(N2CCN(C(=O)C3CCN(c4ncnc5c4nc4n5CCCCC4)CC3)CC2C)c1 (stereo not given)	NTR1 ag 54.7, SR-BI DiI inh 71.1 | NTR1 ag conf inactive
CCOC(=O)COc1ccc(/C=C/[N+](=O)[O-])c(OCC(=O)OCC)c1	NTR1 ag 74.5 | NTR1 ag conf 69.2
O=c1[nH]c(=O)c2[nH]c(=S)n(-c3ccccc3)c2[nH]1	none (no result: NTR1 ag)
CCOC(=O)C1Nc2ccc(C(F)(F)F)cc2C2c3ccccc3CC12 (stereo not given)	NTR1 ag 56.3 | NTR1 ag conf inactive
O=C(O)c1ccc(C(=O)c2cc([N+](=O)[O-])cc([N+](=O)[O-])c2)cc1	none (no result: NTR1 ag)
Cc1[nH]c2ccccc2c1/C=N/Nc1ccccc1[N+](=O)[O-]	NTR1 ag 40.3, SR-BI DiI inh 128.9 | NTR1 ag conf inactive
O=C(NN/C(=N/S(=O)(=O)c1ccc(Cl)cc1)c1ccccc1)c1cccc(Cl)c1	none
O=[N+]([O-])c1ccc2[nH]cc(S(=O)(=O)N3CCN(c4cccc(Cl)c4)CC3)c2c1	NTR1 ag 40.7 | NTR1 ag conf inactive
CCCCc1nc(SCC(=O)N2CCOCC2)c2c(=O)n(C)c(=O)n(C)c2n1	Vif inh inconclusive (no result: CaV13 FRET inh)
O=C1c2ccc(Cl)cc2S(=O)(=O)c2cccc(C(=O)N3CCC(Cc4ccccc4)CC3)c21	NTR1 ag 52.4 | NTR1 ag conf 80.4
Cc1ccc(C)c(N2CCN(C(=O)C3CCCN(c4ncnc5c4nc4n5CCCCC4)C3)CC2)c1 (stereo not given)	none
C=CCN1[C@@H](C)[C@H](c2ccccc2)Oc2cccc(NCCc3ccccc3)c2S1(=O)=O	none (no result: SR-BI DiI-HDL act, Vif inh, NTR1 ag, SR-BI DiI inh, V-ATPase pHluor)
COc1cc(/C=N/Nc2ccc(S(N)(=O)=O)cc2[N+](=O)[O-])cc(OC)c1O	none (no result: SR-BI DiI-HDL act, SR-BI DiI inh)
Cn1c(CSCc2ccc(F)cc2)nnc1SCC(=O)Nc1cccc(C(=O)O)c1	none
C/C(=N\NC(=O)C(C)Sc1ccccc1)c1ccc([N+](=O)[O-])cc1 (stereo not given)	none
C[C@@H](NC(=O)c1[nH]cnc1C(=O)Nc1nccs1)c1ccccc1	none
Cc1ccc2c(c1)c1c(n2CC(O)CNC2CCCCC2)CCCC1 (stereo not given)	NTR1 ag 42.0 | NTR1 ag conf 52.9
CCN(CC)CC(=O)Nc1ccc(-c2ccc(NC(=O)CN(CC)CC)c(OC)c2)cc1OC	none
Cc1ccccc1-n1nc(C(=O)c2cccs2)cc(-c2nc3ccccc3[nH]2)c1=N	NTR1 ag 55.0 | NTR1 ag conf inactive
CCCCCCC(C)n1[nH]c(=O)cc1N (stereo not given)	none (no result: SR-BI DiI-HDL act, SR-BI DiI inh)
COCCCn1c(=NC(=O)c2ccccc2)c(C#N)cc2c(=O)n3cccc(C)c3nc21	NTR1 ag 49.5 | NTR1 ag conf inactive
COc1cc(C(=O)N/N=C/c2ccc(OC(=O)c3ccccc3Cl)cc2)ccc1O	NTR1 ag 49.1 (no result: Vif inh) | NTR1 ag conf inactive
Cc1ccc(C(=O)Nc2ncc(Cc3ccc(F)cc3)s2)o1	none
O=C(Nc1ccccc1C(=O)O)c1ccc(Br)c(S(=O)(=O)NCc2ccccc2)c1	none
CC(C)c1nnc(NC(=O)c2ccc3ccccc3c2)s1	NTR1 ag 44.6 | NTR1 ag conf inactive
CCOc1ccc(/C=C/[N+](=O)[O-])c2ccccc12	NTR1 ag 80.5 (no result: CaV13 FRET inh) | NTR1 ag conf 65.7
CCCOC(=O)c1cccc(Nc2nc(-c3cccnc3)nc3ccccc23)c1	NTR1 ag 43.7, SR-BI DiI inh inconclusive | NTR1 ag conf 43.6
NS(=O)(=O)c1ccc(N/N=C/c2ccc(C(=O)O)cc2)c([N+](=O)[O-])c1	none
O=[N+]([O-])c1ccc(-c2nc(Nc3cccc(O)c3)c3ccccc3n2)cc1	NTR1 ag 55.7, SR-BI DiI inh 71.9 | NTR1 ag conf 48.5
Cc1ccc(-c2nc(Nc3cccc(O)c3)c3ccccc3n2)cc1	NTR1 ag 56.9 | NTR1 ag conf 44.5
CC(C)=CCc1c(O)c(CC=C(C)C)c2c(c1O)C(=O)CC(c1ccc(O)cc1)O2 (stereo not given)	NTR1 ag 46.4 (no result: CaV13 FRET inh) | NTR1 ag conf inactive
Nc1nc(Nc2ccccc2)nc(NC2CCCCC2)c1[N+](=O)[O-]	NTR1 ag 86.8 | NTR1 ag conf inactive
Cc1ccc(-c2nc(Nc3ccc(O)cc3)c3ccccc3n2)cc1	NTR1 ag 42.4, SR-BI DiI inh 107.0 (no result: Vif inh) | NTR1 ag conf inactive
O=C(NCc1ccc(Cl)cc1Cl)C(=O)N1CCCCC1	none

Screening data deposited in PubChem BioAssay by several laboratories.
